The data set is described as follows: Cytotoxicity against human Hep3B cells after 48 hrs by MTT assay. The class given is cell-based. The following applies: hep 3b2, 48 h. In outline:
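Hep3B cells plated and grown 24 h in 96-well plates, then switched to serum-free medium. Samples added at indicated concentrations for 48 h. Viability read by MTT assay.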
On the technique in general: Formazan colour is commonly taken as a measure of viable cells.
For `CC(C)/C=C/C[C@](C)(O[C@@H]1O[C@H](CO[C@@H]2O[C@@H](C)[C@H](O)[C@@H](O)[C@H]2O)[C@@H](O)[C@H](O)[C@H]1O)[C@H]1CC[C@]2(C)[C@@H]1[C@H](O)C[C@@H]1[C@@]3(C)C[C@@H](O)[C@H](O[C@@H]4O[C@H](CO)[C@@H](O)[C@H](O)[C@H]4O[C@@H]4O[C@H](CO)[C@@H](O)[C@H](O)[C@H]4O)C(C)(C)[C@@H]3CC[C@]12C`, the Activity result is given as “Non-toxic”.

`C[C@@H]1O[C@@H](OC[C@H]2O[C@@H](O[C@@](C)(C/C=C/C(C)(C)O)[C@H]3CC[C@]4(C)[C@@H]3[C@H](O)C[C@@H]3[C@@]5(C)C[C@@H](O)[C@H](O[C@@H]6O[C@H](CO)[C@@H](O)[C@H](O)[C@H]6O)C(C)(C)[C@@H]5CC[C@]34C)[C@H](O)[C@@H](O)[C@@H]2O)[C@H](O)[C@H](O)[C@H]1O`: the Activity entry is “Non-toxic”.

As for `CC(C)(/C=C/C[C@](C)(O[C@@H]1O[C@H](CO)[C@@H](O)[C@H](O)[C@H]1O)[C@H]1CC[C@]2(C)[C@@H]1[C@H](O)C[C@@H]1[C@@]3(C)C[C@@H](O)[C@H](O[C@@H]4O[C@H](CO)[C@@H](O)[C@H](O)[C@H]4O[C@@H]4O[C@H](CO)[C@@H](O)[C@H](O)[C@H]4O)C(C)(C)[C@@H]3CC[C@]12C)OO`, the Activity entry was “Non-toxic”.

On to `C[C@@H]1O[C@@H](OC[C@H]2O[C@@H](O[C@@](C)(C/C=C/C(C)(C)OO)[C@H]3CC[C@]4(C)[C@@H]3[C@H](O)C[C@@H]3[C@@]5(C)C[C@@H](O)[C@H](O[C@@H]6O[C@H](CO)[C@@H](O)[C@H](O)[C@H]6O[C@@H]6O[C@H](CO)[C@@H](O)[C@H](O)[C@H]6O)C(C)(C)[C@@H]5CC[C@]34C)[C@H](O)[C@@H](O)[C@@H]2O)[C@H](O)[C@H](O)[C@H]1O`, for which the Activity entry was “Non-toxic”.

In the case of `CC(C)(/C=C/C[C@](C)(O[C@@H]1O[C@H](CO[C@@H]2O[C@H](CO)[C@@H](O)[C@H](O)[C@H]2O)[C@@H](O)[C@H](O)[C@H]1O)[C@H]1CC[C@]2(C)[C@@H]1[C@H](O)C[C@@H]1[C@@]3(C)C[C@@H](O)[C@H](O)C(C)(C)[C@@H]3CC[C@]12C)OO`, the Activity result is “Non-toxic”.

On to `C=C(C)C(=O)CC[C@](C)(O[C@@H]1O[C@H](CO[C@@H]2O[C@@H](C)[C@H](O)[C@@H](O)[C@H]2O)[C@@H](O)[C@H](O)[C@H]1O)[C@H]1CC[C@]2(C)[C@@H]1[C@H](O)C[C@@H]1[C@@]3(C)C[C@@H](O)[C@H](O[C@@H]4O[C@H](CO)[C@@H](O)[C@H](O)[C@H]4O[C@@H]4O[C@H](CO)[C@@H](O)[C@H](O)[C@H]4O)C(C)(C)[C@@H]3CC[C@]12C`, for which the Activity result is “Non-toxic”.

For `C=C(C)C(=O)CC[C@](C)(O[C@@H]1O[C@H](CO[C@@H]2O[C@H](CO)[C@@H](O)[C@H](O)[C@H]2O)[C@@H](O)[C@H](O)[C@H]1O)[C@H]1CC[C@]2(C)[C@@H]1[C@H](O)C[C@@H]1[C@@]3(C)C[C@@H](O)[C@H](O)C(C)(C)[C@@H]3CC[C@]12C`, the Activity entry is “Non-toxic”.

For the compound `CC(C)/C=C/C[C@](C)(O[C@@H]1O[C@H](CO[C@@H]2O[C@@H](C)[C@H](O)[C@@H](O)[C@H]2O)[C@@H](O)[C@H](O)[C@H]1O)[C@H]1CC[C@]2(C)[C@@H]1[C@H](O)C[C@@H]1[C@@]3(C)C[C@@H](O)[C@H](O[C@@H]4O[C@H](CO)[C@@H](O)[C@H](O)[C@H]4O)C(C)(C)[C@@H]3CC[C@]12C`, the Activity entry is on record as “Non-toxic”.

As to `C=C(C)C(=O)CC[C@](C)(O[C@@H]1O[C@H](CO[C@@H]2O[C@@H](C)[C@H](O)[C@@H](O)[C@H]2O)[C@@H](O)[C@H](O)[C@H]1O)[C@H]1CC[C@]2(C)[C@@H]1[C@H](O)C[C@@H]1[C@@]3(C)C[C@@H](O)[C@H](O)C(C)(C)[C@@H]3CC[C@]12C`, the Activity entry is “Non-toxic”.

On to `CC(C)/C=C/C[C@](C)(O[C@@H]1O[C@H](CO[C@@H]2O[C@@H](C)[C@H](O)[C@@H](O)[C@H]2O)[C@@H](O)[C@H](O)[C@H]1O)[C@H]1CC[C@]2(C)[C@@H]1[C@H](O)C[C@@H]1[C@@]3(C)CC[C@H](O[C@@H]4O[C@H](CO)[C@@H](O)[C@H](O)[C@H]4O[C@@H]4O[C@H](CO)[C@@H](O)[C@H](O)[C@H]4O)C(C)(C)[C@@H]3CC[C@]12C`, for which the Activity entry is “Non-toxic”.

`CC(C)/C=C/C[C@](C)(O[C@@H]1O[C@H](CO[C@@H]2O[C@@H](C)[C@H](O)[C@@H](O)[C@H]2O)[C@@H](O)[C@H](O)[C@H]1O)[C@H]1CC[C@]2(C)[C@@H]1[C@H](O)C[C@@H]1[C@@]3(C)C[C@@H](O)[C@H](O)C(C)(C)[C@@H]3CC[C@]12C`: the Activity result is given as “Non-toxic”.

(Values after ChEMBL document CHEMBL3580615, “Isolation and Characterization of Dammarane-Type Saponins from Gynostemma pentaphyllum and Their Inhibitory Effects on IL-6-Induced STAT3 Activation” (J Nat Prod, 2015).)
